Each block holds one compound with its values, some of them ahead of it.
Columns and labels:
NCI-H460 [1] = experiment: Inhibition of human NCI-H460 cell proliferation by sulphorodhamine B assay; format: functional, cell-based
HeLa [2] = experiment: Inhibition of human HeLa cell proliferation; format: functional, cell-based
MCF7 [3] = experiment: Inhibition of human MCF7 cell proliferation by MTT assay; format: functional, cell-based
A-431 = experiment: Inhibition of human A431 cell proliferation by MTT assay; format: functional, cell-based
EJ = experiment: Inhibition of human EJ cell proliferation by MTT assay; format: functional, cell-based
SW480 = experiment: Inhibition of human SW480 cell proliferation by MTT assay; format: functional, cell-based
KB = experiment: Inhibition of human KB cell proliferation by MTT assay; format: functional, cell-based
SK-MEL = experiment: Inhibition of human SK-MEL cell proliferation by MTT assay; format: functional, cell-based
MC3T3-E1 = experiment: Inhibition of mouse MC3T3-E1 cell proliferation after 48 to 72 hrs; format: functional, cell-based
Drosophila melanogaster = experiment: Inhibition of Drosophila melanogaster DNA topoisomerase 2-mediated pBR322 DNA relaxation by agarose gel electrophoresis
CHO [4] = experiment: Inhibition of CHO cell proliferation by colony-forming assay; format: cell-based; settings: Cricetulus griseus
CHO [5] = experiment: Inhibition of verapamil-resistant CHO cell proliferation by colony-forming assay; format: cell-based; settings: Cricetulus griseus
HT-29 [6] = experiment: Inhibition of human HT-29 cell proliferation; format: functional, cell-based
[7] = target: DNA topoisomerase 2-alpha (Homo sapiens) (UniProt P11388); experiment: Inhibition of human topoisomerase 2 assessed as conversion of catenated to decatenated form of kDNA
DNA topoisomerase 2-alpha (Homo sapiens), sequence (P11388 whole entry): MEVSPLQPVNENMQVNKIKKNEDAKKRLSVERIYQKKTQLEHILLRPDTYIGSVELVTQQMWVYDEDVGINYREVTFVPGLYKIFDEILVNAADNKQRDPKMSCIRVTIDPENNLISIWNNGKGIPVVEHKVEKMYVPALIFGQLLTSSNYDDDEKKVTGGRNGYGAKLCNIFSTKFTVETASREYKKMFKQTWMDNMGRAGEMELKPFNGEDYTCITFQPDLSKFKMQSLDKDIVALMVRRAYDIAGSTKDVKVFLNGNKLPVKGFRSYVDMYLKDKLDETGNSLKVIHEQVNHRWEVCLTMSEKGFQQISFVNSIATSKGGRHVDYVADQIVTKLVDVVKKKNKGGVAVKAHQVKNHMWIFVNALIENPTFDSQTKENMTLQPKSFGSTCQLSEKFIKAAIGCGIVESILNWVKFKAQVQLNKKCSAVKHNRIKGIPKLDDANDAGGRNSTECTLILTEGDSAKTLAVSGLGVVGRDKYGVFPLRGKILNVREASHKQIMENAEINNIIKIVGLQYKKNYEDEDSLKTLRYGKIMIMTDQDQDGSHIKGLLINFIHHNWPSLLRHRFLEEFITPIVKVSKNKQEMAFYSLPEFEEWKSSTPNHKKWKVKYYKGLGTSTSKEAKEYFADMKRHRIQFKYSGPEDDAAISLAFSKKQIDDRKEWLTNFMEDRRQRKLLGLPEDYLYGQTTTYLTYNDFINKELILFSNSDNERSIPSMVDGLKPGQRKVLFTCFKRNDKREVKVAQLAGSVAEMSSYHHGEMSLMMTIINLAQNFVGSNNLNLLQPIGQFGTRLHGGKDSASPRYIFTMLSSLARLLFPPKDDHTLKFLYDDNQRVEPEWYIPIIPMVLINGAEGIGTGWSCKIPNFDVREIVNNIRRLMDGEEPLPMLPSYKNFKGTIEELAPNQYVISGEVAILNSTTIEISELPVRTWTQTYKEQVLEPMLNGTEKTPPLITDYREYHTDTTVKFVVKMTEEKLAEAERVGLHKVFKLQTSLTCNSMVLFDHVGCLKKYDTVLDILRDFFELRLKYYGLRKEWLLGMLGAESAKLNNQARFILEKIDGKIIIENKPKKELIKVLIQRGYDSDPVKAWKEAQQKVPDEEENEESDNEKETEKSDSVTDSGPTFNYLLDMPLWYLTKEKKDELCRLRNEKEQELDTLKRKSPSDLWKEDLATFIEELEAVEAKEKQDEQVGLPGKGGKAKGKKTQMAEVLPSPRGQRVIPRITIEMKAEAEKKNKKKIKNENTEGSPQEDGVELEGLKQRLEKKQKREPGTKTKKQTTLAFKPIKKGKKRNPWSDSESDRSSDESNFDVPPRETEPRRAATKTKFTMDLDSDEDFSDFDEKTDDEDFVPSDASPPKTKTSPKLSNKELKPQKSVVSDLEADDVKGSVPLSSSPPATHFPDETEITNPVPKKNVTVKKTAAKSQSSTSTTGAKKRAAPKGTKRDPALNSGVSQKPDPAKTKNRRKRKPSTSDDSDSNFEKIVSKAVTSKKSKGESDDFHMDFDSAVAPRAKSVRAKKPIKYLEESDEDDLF

DU-145 = experiment: Inhibition of human DU145 cell proliferation; format: functional, cell-based
B16 = experiment: Inhibition of mouse B16 cell proliferation; format: functional, cell-based
NCI-H226 = experiment: Inhibition of human NCI-H226 cell proliferation; format: functional, cell-based
[8] = Inhibition of human MDA231 cell proliferation; format: functional, cell-based; settings: MDA-MB-231
[9] = target: DNA topoisomerase 2-alpha (Homo sapiens) (UniProt P11388); experiment: Inhibition of human topoisomerase 2-mediated DNA unwinding activity
MCF7 [10] = experiment: Inhibition of human MCF7 cell proliferation; format: functional, cell-based
[11] = Inhibition of human RPMI8226/S cell proliferation; format: functional, cell-based
G-quadruplex DNA = experiment: Interaction with G-quadruplex DNA assessed by polymerase stop assay
[12] = Stability in phosphate buffer of pH 7.4 after 6 days; format: physicochemical; settings: read-out: Stability
How it was run: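 Compound dissolved at 1 mM in DMSO, diluted with phosphate buffer pH 7.4 to 1 mL, incubated sealed at 37 °C for 6 days. A t0 aliquot was held at 4 °C. HPLC with 280 nm detection and duplicate injections, with expected degradation products as references. Stability is taken as compound peak area over (compound + degradation product) peak area.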

PC-3 [13] = experiment: Antitumor activity against human PC3 cells after 5 days by MTT assay; format: functional, cell-based; settings: PC-3, 120 h
How it was run: (§1)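 Five human cancer lines (prostate PC-3, glioblastoma U373-MG, colorectal LoVo, NSCLC A549, breast MCF-7) plated at 10⁴ to 3×10⁴ cells/mL depending on cell type, allowed 24 h to attach, then cultured 120 h with or without drug at nine concentrations. MTT reduction to formazan read at 570 nm (reference 630 nm).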

[14] = Antitumor activity against human U373MG cells after 5 days by MTT assay; format: functional, cell-based, U-373MG ATCC; settings: U373 MG, 120 h; how it was run: as §1
LoVo [15] = experiment: Antitumor activity against human LoVo cells after 5 days by MTT assay; format: functional, cell-based; settings: 120 h; how it was run: as §1
A549 [16] = experiment: Antitumor activity against human A549 cells after 5 days by MTT assay; format: functional, cell-based; settings: A549, 120 h; how it was run: as §1
MCF7 [17] = experiment: Antitumor activity against human MCF7 cells after 5 days by MTT assay; format: functional, cell-based; settings: MCF7, 120 h; how it was run: as §1
PC-3 [18] = experiment: Ratio of ciprofloxacin IC50 to compound IC50 for human PC3 cells; format: functional
U373 MG = experiment: Ratio of ciprofloxacin IC50 to compound IC50 for human U373MG cells; format: functional, U-373MG ATCC
LoVo [19] = experiment: Ratio of ciprofloxacin IC50 to compound IC50 for human LoVo cells; format: functional
A549 [20] = experiment: Ratio of ciprofloxacin IC50 to compound IC50 for human A549 cells; format: functional
MCF7 [21] = experiment: Ratio of ciprofloxacin IC50 to compound IC50 for human MCF7 cells; format: functional
[22] = Toxicity in ip dosed B6D2F1 mouse assessed as maximum tolerated dose after 28 days; format: organism-based; settings: in vivo
How it was run: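 Healthy mice, three per group, each given a single ip dose and observed for up to 28 days. The MTD index is the highest single dose given without causing any deaths in the group.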

[23] = Inhibition of mouse NIH/3T3 cell proliferation by MTT assay; format: cell-based; settings: NIH3T3
A549 [24] = experiment: Antitumor activity against human A549 cells after 3 days by MTT assay; format: functional, cell-based; settings: A549, 72 h
HCT-8 = experiment: Antitumor activity against human HCT8 cells after 3 days by MTT assay; format: functional, cell-based; settings: HCT-8, 72 h
MCF7 [25] = experiment: Antitumor activity against human MCF7 cells after 3 days by MTT assay; format: functional, cell-based; settings: MCF7, 72 h
HT-29 [26] = experiment: Antitumor activity against human HT-29 cells after 3 days by MTT assay; format: functional, cell-based; settings: HT-29, 72 h
[27] = Inhibition of human […] cell proliferation; format: functional, cell-based
P388 = experiment: Inhibition of mouse P388 cell proliferation; format: functional, cell-based
HeLa [28] = experiment: Inhibition of human HeLa cell proliferation assessed as bromodeoxyuridine incorporation during DNA synthesis after 48 hrs by ELISA; format: functional, cell-based
MG-63 = experiment: Inhibition of human MG63 cell proliferation assessed as bromodeoxyuridine incorporation during DNA synthesis after 48 hrs by ELISA; format: functional, cell-based; settings: MG-63, 48 h
MCF7 [29] = experiment: Inhibition of human MCF7 cell proliferation after 5 days by MTT assay; format: functional, cell-based; settings: MCF7, 120 h; how it was run: as §1
V79 = experiment: Inhibition of chinese hamster V79 cell proliferation assessed as bromodeoxyuridine incorporation during DNA synthesis after 48 hrs by ELISA; settings: Cricetulus griseus, V79, 48 h
K562 = experiment: Inhibition of human K562 cell proliferation by sulphorodhamine B assay; format: functional, cell-based
NCI-H460 [30] = experiment: Induction of apoptosis in human NCI-H460 cells at 120 uM by sulphorodhamine B assay; format: functional
[31] = target: DNA topoisomerase 2-alpha (Homo sapiens) (UniProt P11388); experiment: Inhibition of topoisomerase 2-mediated DNA relaxation activity in human HeLa cells by Oomori method; format: cell-based

SMILES: N[C@@H]1[C@H]2CN(c3nc4c(cc3F)c(=O)c(C(=O)O)cn4-c3ccc(F)cc3F)C[C@@H]12 [TROVAFLOXACIN]
IC50 (MC3T3-E1): < 1.2 µM

SMILES: N[C@@H]1CCN(c2c(F)cc3c(=O)c(C(=O)O)cn4c3c2Oc2c-4ccc3c2ccc2ccccc23)C1
IC50 (MCF7 [10]): 0.5 µM
IC50 [11]: 0.3 µM
IC50 (G-quadruplex DNA): 0.06 µM

SMILES: O=C(O)c1cn(C2CC2)c2cc(N3CCN(C(=O)CCl)CC3)c(F)cc2c1=O
remaining at 144 h [12]: > 99%
IC50 (PC-3 [13]): 8 µM
IC50 [14]: 4 µM
IC50 (LoVo [15]): 17 µM
IC50 (A549 [16]): 10 µM
IC50 (MCF7 [17]): 23 µM
Ratio IC50 (PC-3 [18]): 5
Ratio IC50 (U373 MG): 5
Ratio IC50 (LoVo [19]): 5
Ratio IC50 (A549 [20]): 5
Ratio IC50 (MCF7 [21]): 5
MTD at 672 h [22]: > 80 mg/kg

SMILES: N[C@H]1CCN(c2c(F)cc3c(=O)c(C(=O)O)cn4c3c2Oc2c-4ccc3c2ccc2ccccc23)C1
IC50 (MCF7 [10]): 1 µM
IC50 [11]: 0.7 µM
IC50 (G-quadruplex DNA): 0.7 µM

SMILES: CCn1cc(C(=O)O)c(=O)c2cc(F)c(N3CCNCC3)cc21 [NORFLOXACIN]
IC50 (NCI-H460 [1]): 86 µM
IC50 (HeLa [2]): 390 µM
IC50 (MCF7 [3]): 238 µM
IC50 (A-431): 70 µM
IC50 (EJ): 210 µM
IC50 (SW480): 168 µM
IC50 (KB): 150 µM
IC50 (SK-MEL): 194 µM
IC50 [23]: > 1000 µM

SMILES: CC(C)(C)OC(=O)N1CCN(c2cc3c(cc2F)c(=O)c(C(=O)O)cn3C2CC2)CC1
remaining at 144 h [12]: > 99%
IC50 (PC-3 [13]): 26 µM
IC50 [14]: 35 µM
IC50 (LoVo [15]): 40 µM
IC50 (A549 [16]): 18 µM
IC50 (MCF7 [17]): 13 µM
Ratio IC50 (PC-3 [18]): 2
Ratio IC50 (U373 MG): 2
Ratio IC50 (LoVo [19]): 2
Ratio IC50 (A549 [20]): 2
Ratio IC50 (MCF7 [21]): 2
MTD at 672 h [22]: > 80 mg/kg

SMILES: O=C(O)c1cn(C2CC2)c2cc(-c3ccc(O)cc3)c(F)cc2c1=O
Activity (Drosophila melanogaster): 130 µM
IC50 (CHO [4]): 20 µM
IC50 (CHO [5]): 40 µM

SMILES: O=C(O)c1cn(C2CC2)c2cc(N3CCNCC3)c(F)cc2c1=O [CIPROFLOXACIN]
IC50 (PC-3 [13]): 143 µM
IC50 [14]: 96 µM
IC50 (LoVo [15]): 89 µM
IC50 (A549 [16]): 280 µM
IC50 (MCF7 [17]): 476 µM
MTD at 672 h [22]: > 80 mg/kg
IC50 (HeLa [28]): 800 µM
IC50 (MG-63): 480 µM
IC50 (NCI-H460 [1]): 60 µM
IC50 (HeLa [2]): 270 µM
IC50 (MCF7 [3]): 199 µM
IC50 (MCF7 [29]): 76 µM
IC50 (A-431): 135 µM
IC50 (EJ): 202 µM
IC50 (SW480): 128 µM
IC50 (KB): 160 µM
IC50 (SK-MEL): 196 µM
IC50 (MC3T3-E1): 120 µM
IC50 [23]: > 1000 µM
IC50 (V79): > 1000 µM
IC50 (K562): > 150 µM
Activity (NCI-H460 [30]): 35%
Activity [31]: 104 µM

Further lines, with some results ahead:

IC50 (NCI-H460 [1]): 36 µM
IC50 (HeLa [2]): 170 µM
IC50 (MCF7 [3]): 193 µM
IC50 (A-431): 150 µM
IC50 (SW480): 159 µM
IC50 (KB): 137 µM
IC50 (SK-MEL): 196 µM
SMILES: CCn1cc(C(=O)O)c(=O)c2cc(F)c(N3CCNCC3)nc21 [ENOXACIN]
IC50 (EJ): 178 µM

Activity (Drosophila melanogaster): 60 µM
SMILES: O=C(O)c1cn(C2CC2)c2c(F)c(-c3ccc(O)cc3)c(F)cc2c1=O
IC50 (CHO [4]): 9 µM
IC50 (CHO [5]): 12 µM

IC50 (HT-29 [6]): 0.05 µM
Activity [7]: 0.5 µM
IC50 (DU-145): 0.06 µM
IC50 (B16): 0.2 µM
IC50 (NCI-H226): 0.03 µM
Activity [9]: 10 µM
SMILES: N[C@H]1CCN(c2c(F)cc3c(=O)c(C(=O)O)cn4c3c2Oc2c-4ccc3ccccc23)C1
IC50 [8]: 0.08 µM

IC50 (HT-29 [6]): 0.03 µM
Activity [7]: 0.2 µM
IC50 (NCI-H226): 0.01 µM
Activity [9]: 3 µM
SMILES: N[C@@H]1CCN(c2c(F)cc3c(=O)c(C(=O)O)cn4c3c2Oc2c-4ccc3ccccc23)C1
IC50 [8]: 0.005 µM

IC50 (A549 [24]): 1.3 µM
IC50 (HCT-8): 0.3 µM
IC50 (MCF7 [25]): 0.8 µM
IC50 (HT-29 [26]): 0.5 µM
IC50 (HT-29 [6]): 0.2 µM
Activity [7]: 0.5 µM
IC50 (DU-145): 0.2 µM
Activity [9]: 50 µM
IC50 (P388): 0.05 µM
IC50 (MCF7 [10]): 0.7 µM
SMILES: NC1CCN(c2c(F)cc3c(=O)c(C(=O)O)cn4c3c2Oc2ccccc2-4)C1 (stereo not given)
IC50 [27]: 0.7 µM
IC50 [11]: 0.3 µM

IC50 (HeLa [28]): 320 µM
SMILES: COc1c(N2C[C@@H]3CCCN[C@@H]3C2)c(F)cc2c(=O)c(C(=O)O)cn(C3CC3)c12 [MOXIFLOXACIN]
IC50 (MG-63): 230 µM

IC50 (NCI-H460 [1]): 152 µM
SMILES: C[C@H]1COc2c(N3CCN(C)CC3)c(F)cc3c(=O)c(C(=O)O)cn1c23 [LEVOFLOXACIN]
IC50 (MC3T3-E1): 220 µM

From ChEMBL document CHEMBL1154114, “7-((4-Substituted)piperazin-1-yl) derivatives of ciprofloxacin: synthesis and in vitro biological evaluation as potential antitumor agents” (Bioorg Med Chem, 2009)
